Data taken from the EternaBench riboswitch data.

Test system: MS2 coat protein
Test: apparent Kd, MS2 coat protein; higher = weaker binding; RNA-MaP array; FMN 200 µM where present
Summary of the method: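 The apparent Kd is the median of filtered binding-curve fits, one per cluster, to green signal normalised to red-channel RNA signal and control-cluster median Fmax. The clusters were on Illumina sequencing chips, and stalled E. coli RNA polymerase had transcribed the designs on them. Titration used SNAP-549-labelled MS2 coat protein from 0.7 or 1.5 nM, doubling to 3 µM, without and then with constant ligand, in 100 mM Tris-HCl pH 7.5, 80 mM KCl, 4 mM MgCl2, BSA, DTT, yeast tRNA and Tween-20.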

[1] = designed as: OFF switch for flavin mononucleotide, no ligand
[2] = ligand present: flavin mononucleotide, designed as: OFF switch for flavin mononucleotide
[3] = designed as: ON switch for flavin mononucleotide, no ligand
[4] = ligand present: flavin mononucleotide, designed as: ON switch for flavin mononucleotide

Sequence | apparent Kd [1] | apparent Kd [2] | apparent Kd [3] | apparent Kd [4]
CUUUUGUGAGGAUAUCAGUAGUAAUACAAUAGUAUUACUACUGAGAAGGUACAUGAGGAUCACCCAUGUUCCUC | 17.8 nM | 21.2 nM | – | –
CUAAAUCAUGUAGGAUAUCGAUUGCGUCGCGAUCGAGAAGGACAUGAGGAUCACCCAUGUCAGAACGUCUGCGUUCAGACGUUG | 48.5 nM | 361 nM | – | –
UUGCCUCAGAACAUGAGGAUCACCCAUGUGCUGCGGGCAACGUAGGAUAUGAUGGUACGCUACCAUCAGAAGGAUGAUGGUACC | – | – | 5.51 nM | 4.99 nM
GCACGAUAUCAGGAUAUGACUAGCCUCGGCUAGUCAGAAGGGAUGACAUGAGGAUCACCCAUGUGAUCACGUGC | 57.2 nM | 77.9 nM | – | –
CAGACACAUCUAGGAUAUGGUGAUGCUCAAAACACAUGAGGAUCACCCAUGUAGCCUGUGUAUAAUCAGAAGGAGAACCGUGUA | – | – | 84.6 nM | 500 nM
AAGUCACAUGAGGAUCACCCAUGUCGUAAACGAUGAGGAUAUAGGAAAAAAAAAAAAAAACUAGAAGGUAUAACAA | – | – | 69.3 nM | 69.1 nM
GCUUUAUUGGUCAGGAUAUACAUUUGCUACUCUUUGUAGAAGGGACAUGAGGAUCACCCAUGUACUUUACAUUC | 16 nM | 16.4 nM | – | –
UACAUGUGAGGAUAUGUACGAAGCCCGGCUGGGCCUCGCAGGCAGAAGGCACAUGAGGAUCACCCAUGUGACCG | 15.9 nM | 53.4 nM | – | –
UGUCCACAUGAGGAUCACCCAUGUGAGGAUAUCCAUAAACACAUCGUAUGUGUAUUAUGGAGAAGGCACACACA | 16.1 nM | 21.9 nM | – | –
AAAUCGAGUGUAGGAUAUGCACAGUUUGACCGUGCAGAAGGACACAUGAGGAUCACCCAUGUUAGCUCAUGGGCGGUGACUUAG | 92.2 nM | 82.2 nM | – | –
UGAUAGGACAGAGGAUAUGCUGAUAGGAUCUACUAUCGAAGAAUCCUCACAUGAGGAUCACCCAUGUAGAAGGCUGUCCUAUCU | 12 nM | 143 nM | – | –
UGAACCAUGACAUGAGAUGACAUGAGGAUCACCCAUGUGUACAAGGAUAUGUUGGUCGACGAUCGGCAGAAGGUGUAAUGGGAU | 58.9 nM | 196 nM | – | –
AAGCCCUGAGGAUAUCCCAACUCGCACAUGAGGAUCACCCAUGUCCUUCUCUGGGCUUCGGGAGAAGGCAGGUCUC | 90.3 nM | 305 nM | – | –
GUAGCUCAUGAGAAGGCGAUCAUGAAACAUGAUCGAGGAUAUCAUGUAAACAUGAGGAUCACCCAUGUAUGGGUAUUAUGCUAC | – | – | 126 nM | 47.1 nM
GUCGGAAACGACAAUGAUAGGACUGAGGAUAUACAUAAGUUAGUCCACACAUGAGGAUCACCCAUGUAGAAGGCAGUCCUAUCU | 29.5 nM | 357 nM | – | –
ACAUGAUACAAGAAGGAUGUAUUAGAUUUGAUCAUAGGAUAUUGUUAUAUUGUUUACUCUAAUAACAUGAGGAUCACCCAUGUA | – | – | 10.7 nM | 7.53 nM
GGCUUAAACACAGGAUAUGGCCUCAGAGUAAGGCCAGAAGGGUGAAGUUCUCAUACAUGAGGAUCACCCAUGUCAAGGAGGCUA | – | – | 521 nM | 204 nM
GGUGCGUUUGUGAGGAUAUGCUGGUCCUUGGAUCGGCAGAAGGCACAUGAGGAUCACCCAUGUGGUGUCGUACC | 310 nM | 29.6 nM | – | –
AGUGCUAUGUAGAAGGCAGAUCUGAUUCAGAUCUGAGGAUAUACAUGAGGAUCACCCAUGUUAUGCACCAGCACGAGAGUGCAU | 20 nM | 98 nM | – | –
AAUAACAGAGGAUAUACUGUUUUAUGUGUUUGUUAUUUUAAACAUGAGGAUCACCCAUGUAGAAGGCUGAGUAA | 27.4 nM | 27 nM | – | –
